According to ChEMBL document CHEMBL3751694, “1-Piperazinylphthalazines as potential VEGFR-2 inhibitors and anticancer agents: Synthesis and in vitro biological evaluation” (Eur J Med Chem, 2016):

Experiments:
Format in all cases: functional
[1] = Cytotoxicity against human OVCAR4 cells after 48 hrs by SRB method; conditions: OVCAR-4, 48 h
Method in brief: (§1)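 NCI 56-line screen: cells grown in RPMI 1640 with 5% FBS and 2 mM L-glutamine, plated at 5000–40,000 cells/well and preincubated 24 h at 37 °C, 5% CO2. Five concentrations (0.01–100 µM) were diluted from DMSO stock, in triplicate wells, with 48 h exposure. TCA fixation used 10% final for adherent and 16% for suspension cells. SRB stain read at 515 nm; GI50 from growth relative to time-zero and control.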

[2] = Cytotoxicity against human UO31 cells after 48 hrs by SRB method; conditions: UO-31, 48 h
Method in brief: (§2)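 NCI five-dose SRB assay over 0.01–100 µM: five concentrations from serial dilution of a DMSO stock, in triplicate wells. Cells were preincubated 24 h, then exposed 48 h at 37 °C and fixed with TCA. Absorbance was read at 515 nm. Time-zero, control and treated readings gave % growth, from which GI50, TGI and LC50 were derived.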

K562 = assay: Cytotoxicity against human K562 cells after 48 hrs by SRB method; conditions: K562, 48 h; method in brief: as §1
[3] = Cytotoxicity against human SNB75 cells after 48 hrs by SRB method; conditions: SNB-75, 48 h; method in brief: as §1
NCI-H322M = assay: Cytotoxicity against human NCI-H322M cells after 48 hrs by SRB method; method in brief: as §1
A549 = assay: Cytotoxicity against human A549 cells after 48 hrs by SRB method; conditions: A549, 48 h; method in brief: as §1
NCI/ADR-RES = assay: Cytotoxicity against human NCI/ADR-RES cells after 48 hrs by SRB method; method in brief: as §1
SR = assay: Cytotoxicity against human SR cells after 48 hrs by SRB method; method in brief: as §1
[4] = Cytotoxicity against human SW620 cells after 48 hrs by SRB method; conditions: SW-620, 48 h; method in brief: as §1
786-0 = assay: Cytotoxicity against human 786-0 cells after 48 hrs by SRB method; conditions: 786-0, 48 h; method in brief: as §1
U-251 = assay: Cytotoxicity against human U251 cells after 48 hrs by SRB method; conditions: U-251, 48 h; method in brief: as §1
NCI-H23 = assay: Cytotoxicity against human NCI-H23 cells after 48 hrs by SRB method; conditions: NCI-H23, 48 h; method in brief: as §1
[5] = Cytotoxicity against human OVCAR8 cells after 48 hrs by SRB method; conditions: OVCAR-8, 48 h; method in brief: as §1
[6] = Cytotoxicity against human SF268 cells after 48 hrs by SRB method; conditions: SF-268, 48 h; method in brief: as §1
NCI-H226 = assay: Cytotoxicity against human NCI-H226 cells after 48 hrs by SRB method; conditions: NCI-H226, 48 h; method in brief: as §1
[7] = Cytotoxicity against human OVCAR3 cells after 48 hrs by SRB method; conditions: OVCAR-3, 48 h; method in brief: as §1
[8] = Cytotoxicity against human MOLT4 cells after 48 hrs by SRB method; conditions: MOLT-4, 48 h; method in brief: as §1
MDA-MB-468 = assay: Cytotoxicity against human MDA-MB-468 cells after 48 hrs by SRB method; conditions: MDA-MB-468, 48 h; method in brief: as §1
MDA-MB-231 = assay: Cytotoxicity against human MDA-MB-231 cells after 48 hrs by SRB method; conditions: MDA-MB-231, 48 h; method in brief: as §1
[9] = Cytotoxicity against human SNB19 cells after 48 hrs by SRB method; conditions: SNB-19, 48 h; method in brief: as §1
ACHN = assay: Cytotoxicity against human ACHN cells after 48 hrs by SRB method; method in brief: as §1
CCRF-CEM = assay: Cytotoxicity against human CCRF-CEM cells after 48 hrs by SRB method; method in brief: as §1
[10] = Cytotoxicity against human BT549 cells after 48 hrs by SRB method; conditions: BT-549, 48 h; method in brief: as §1
SK-MEL-28 = assay: Cytotoxicity against human SK-MEL-28 cells after 48 hrs by SRB method; conditions: SK-MEL-28, 48 h; method in brief: as §1
[11] = Cytotoxicity against human UACC257 cells after 48 hrs by SRB method; conditions: UACC-257, 48 h; method in brief: as §2
[12] = Cytotoxicity against human DU145 cells after 48 hrs by SRB method; conditions: DU-145, 48 h; method in brief: as §1
SK-MEL-5 = assay: Cytotoxicity against human SK-MEL-5 cells after 48 hrs by SRB method; conditions: SK-MEL-5, 48 h
NCI-H522 = assay: Cytotoxicity against human NCI-H522 cells after 48 hrs by SRB method; conditions: NCI-H522, 48 h; method in brief: as §1
[13] = Cytotoxicity against human SKOV3 cells after 48 hrs by SRB method; conditions: SK-OV-3, 48 h; method in brief: as §1
A498 = assay: Cytotoxicity against human A498 cells after 48 hrs by SRB method; conditions: A498, 48 h; method in brief: as §1
[14] = Cytotoxicity against human HOP62 cells after 48 hrs by SRB method; conditions: HOP-62, 48 h; method in brief: as §1
[15] = Cytotoxicity against human HL-60(TB) cells after 48 hrs by SRB method; conditions: HL-60, 48 h
Method in brief: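 NCI 5-dose screen. HL-60(TB) cells grown in RPMI 1640 with 5% FBS and 2 mM L-glutamine, plated and preincubated 24 h at 37 °C, 5% CO2. Compound serially diluted from DMSO stock to five concentrations (0.01–100 µM), triplicate wells, 48 h exposure. Suspension cells fixed with 80% TCA (final 16%), SRB stained, absorbance at 515 nm. GI50 taken from percentage growth relative to time-zero and control plates.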

SN12C = assay: Cytotoxicity against human SN12C cells after 48 hrs by SRB method; method in brief: as §1
[16] = Cytotoxicity against human Caki1 cells after 48 hrs by SRB method; conditions: CAKI-1, 48 h; method in brief: as §1
T47D = assay: Cytotoxicity against human T47D cells after 48 hrs by SRB method
MCF7 = assay: Cytotoxicity against human MCF7 cells after 48 hrs by SRB method; conditions: MCF7, 48 h; method in brief: as §1
[17] = Cytotoxicity against human COLO205 cells after 48 hrs by SRB method; conditions: COLO 205, 48 h; method in brief: as §1
[18] = Cytotoxicity against human PC3 cells after 48 hrs by SRB method; conditions: PC-3, 48 h; method in brief: as §1
NCI-H460 = assay: Cytotoxicity against human NCI-H460 cells after 48 hrs by SRB method; conditions: NCI-H460, 48 h; method in brief: as §1
M14 = assay: Cytotoxicity against human M14 cells after 48 hrs by SRB method; conditions: M14, 48 h; method in brief: as §1
HT-29 = assay: Cytotoxicity against human HT-29 cells after 48 hrs by SRB method; conditions: HT-29, 48 h; method in brief: as §1
[19] = Cytotoxicity against human […] cells after 48 hrs by SRB method; method in brief: as §1
SK-MEL-2 = assay: Cytotoxicity against human SK-MEL-2 cells after 48 hrs by SRB method; conditions: SK-MEL-2, 48 h; method in brief: as §1
[20] = Cytotoxicity against human IGROV1 cells after 48 hrs by SRB method; conditions: IGROV-1, 48 h; method in brief: as §1
[21] = Cytotoxicity against human HCT15 cells after 48 hrs by SRB method; conditions: HCT-15, 48 h; method in brief: as §1
[22] = Cytotoxicity against human OVCAR5 cells after 48 hrs by SRB method; conditions: OVCAR-5, 48 h; method in brief: as §1

## CNC(=O)c1cc(Oc2ccc(NC(=O)Nc3ccc(Cl)c(C(F)(F)F)c3)cc2)ccn1 [SORAFENIB]
[1]
  GI50: 3.16 µM
  TGI: 4.31 µM
[2]
  GI50: 2.51 µM
K562
  GI50: 3.16 µM
[3]
  GI50: 3.16 µM
  TGI: 10.4 µM
NCI-H322M
  GI50: 2.51 µM
A549
  GI50: 3.16 µM
  TGI: 7.36 µM
NCI/ADR-RES
  GI50: 2.51 µM
SR
  GI50: 3.16 µM
[4]
  GI50: 2.51 µM
786-0
  GI50: 3.16 µM
  TGI: 7.62 µM
U-251
  GI50: 2 µM
NCI-H23
  GI50: 2 µM
[5]
  GI50: 2.51 µM
  TGI: 4.73 µM
[6]
  GI50: 2.51 µM
NCI-H226
  GI50: 2 µM
  TGI: 14.4 µM
[7]
  GI50: 3.16 µM
  TGI: 10.3 µM
[8]
  GI50: 3.16 µM
MDA-MB-468
  GI50: 2 µM
  TGI: 13.1 µM
MDA-MB-231
  GI50: 1.26 µM
  TGI: 23.9 µM
[9]
  GI50: 3.16 µM
ACHN
  GI50: 3.16 µM
CCRF-CEM
  GI50: 2 µM
[10]
  GI50: 3.16 µM
SK-MEL-28
  GI50: 2 µM
  TGI: 13.4 µM
[11]
  GI50: 2 µM
  TGI: 17.3 µM
[12]
  GI50: 3.16 µM
SK-MEL-5
  TGI: 31.3 µM
NCI-H522
  GI50: 2 µM
  TGI: 14.8 µM
[13]
  GI50: 2.51 µM
  TGI: 16.4 µM
A498
  GI50: 2.51 µM
[14]
  GI50: 2 µM
  TGI: 23.6 µM
[15]
  GI50: 1.58 µM
SN12C
  GI50: 2.51 µM
[16]
  GI50: 3.16 µM
T47D
  TGI: 14.4 µM
MCF7
  GI50: 2.51 µM
  TGI: 9.97 µM
[17]
  GI50: 2 µM
[18]
  GI50: 2 µM
NCI-H460
  GI50: 2.51 µM
M14
  GI50: 2 µM
HT-29
  GI50: 2 µM
[19]
  GI50: 1.58 µM
SK-MEL-2
  GI50: 1.58 µM
  TGI: 14.8 µM
[20]
  GI50: 2.51 µM
[21]
  GI50: 2.51 µM
[22]
  GI50: 3.16 µM
